Measured values from ChEMBL document CHEMBL1134450, “Solid-phase synthesis of a nonpeptide RGD mimetic library: new selective alphavbeta3 integrin antagonists” (J Med Chem, 2001).
Where a SMILES comes first, the peptide text is derived from it. [ ]: non-standard residue; d: D form. NMeF = CN[C@@H](Cc1ccccc1)C(=O)O; azaGly = NNC(=O)O

Key:
Integrin alpha-V/beta-3 = Integrin alpha-V/beta-3 (Homo sapiens, UniProt P05106+P06756); test: Inhibitory activity against vitronectin receptor (alpha V beta 3); format: protein-complex assay
Procedure, shortened: (§1)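 Solid-phase competition binding. αvβ3 was recombinant, from baculovirus, purified on LM609 antibody column, paired with biotinylated human vitronectin. αIIbβ3 was paired with biotinylated human fibrinogen. Integrins coated at 1 µg/mL, blocked, then compounds serially diluted and co-incubated with ligand (1 µg/mL), 37 °C, 3 h. Read-out was alkaline-phosphatase anti-biotin.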

[1] = Partition coefficient (logP); format: physicochemical; details: octanol/water
[2] = target: Integrin alpha-IIb/beta-3 (Homo sapiens, UniProt P05106+P08514); test: Inhibitory activity against alpha IIb beta 3 integrin; format: protein-complex assay; procedure, shortened: as §1
[3] = target: Integrin alpha-V/beta-3 and alpha-IIb/beta 3 (Homo sapiens) (UniProt P05106+P06756+P08514); test: Selectivity designates the quotient of affinities to integrins alpha v beta-3 and alpha IIb beta3; format: protein assay
Procedure, shortened: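 Quotient of IC50 values from the immobilized-integrin competition assays: αvβ3 against biotinylated vitronectin and αIIbβ3 against biotinylated fibrinogen. Ligand at 1 µg/mL, 37 °C, 3 h, anti-biotin alkaline-phosphatase detection. IC50 came from sigmoid fits of triplicates.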

Chain of Integrin alpha-V/beta-3 (P05106 27-788 limits assumed): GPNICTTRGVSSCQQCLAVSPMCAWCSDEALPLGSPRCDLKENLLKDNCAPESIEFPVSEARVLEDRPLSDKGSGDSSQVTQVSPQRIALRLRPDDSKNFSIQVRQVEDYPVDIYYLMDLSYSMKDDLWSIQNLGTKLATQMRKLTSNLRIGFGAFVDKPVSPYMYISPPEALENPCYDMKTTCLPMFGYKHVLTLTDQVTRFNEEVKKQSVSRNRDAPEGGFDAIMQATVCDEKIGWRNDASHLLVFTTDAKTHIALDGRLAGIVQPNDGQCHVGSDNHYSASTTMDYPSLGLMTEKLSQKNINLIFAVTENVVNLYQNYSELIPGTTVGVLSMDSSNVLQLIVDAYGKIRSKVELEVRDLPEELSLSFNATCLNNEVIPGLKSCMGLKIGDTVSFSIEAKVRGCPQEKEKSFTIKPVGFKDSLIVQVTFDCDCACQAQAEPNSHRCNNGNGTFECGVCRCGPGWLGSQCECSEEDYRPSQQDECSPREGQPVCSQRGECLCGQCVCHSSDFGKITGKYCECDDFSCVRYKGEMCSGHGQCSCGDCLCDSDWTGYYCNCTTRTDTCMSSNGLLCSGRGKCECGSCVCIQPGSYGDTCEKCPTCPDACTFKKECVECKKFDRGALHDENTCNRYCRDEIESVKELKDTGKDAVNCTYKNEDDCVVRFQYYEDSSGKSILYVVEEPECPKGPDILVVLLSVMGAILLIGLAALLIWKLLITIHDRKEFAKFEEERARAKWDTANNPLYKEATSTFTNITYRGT
Chain of Integrin alpha-V/beta-3 (P06756 31-889 limits assumed): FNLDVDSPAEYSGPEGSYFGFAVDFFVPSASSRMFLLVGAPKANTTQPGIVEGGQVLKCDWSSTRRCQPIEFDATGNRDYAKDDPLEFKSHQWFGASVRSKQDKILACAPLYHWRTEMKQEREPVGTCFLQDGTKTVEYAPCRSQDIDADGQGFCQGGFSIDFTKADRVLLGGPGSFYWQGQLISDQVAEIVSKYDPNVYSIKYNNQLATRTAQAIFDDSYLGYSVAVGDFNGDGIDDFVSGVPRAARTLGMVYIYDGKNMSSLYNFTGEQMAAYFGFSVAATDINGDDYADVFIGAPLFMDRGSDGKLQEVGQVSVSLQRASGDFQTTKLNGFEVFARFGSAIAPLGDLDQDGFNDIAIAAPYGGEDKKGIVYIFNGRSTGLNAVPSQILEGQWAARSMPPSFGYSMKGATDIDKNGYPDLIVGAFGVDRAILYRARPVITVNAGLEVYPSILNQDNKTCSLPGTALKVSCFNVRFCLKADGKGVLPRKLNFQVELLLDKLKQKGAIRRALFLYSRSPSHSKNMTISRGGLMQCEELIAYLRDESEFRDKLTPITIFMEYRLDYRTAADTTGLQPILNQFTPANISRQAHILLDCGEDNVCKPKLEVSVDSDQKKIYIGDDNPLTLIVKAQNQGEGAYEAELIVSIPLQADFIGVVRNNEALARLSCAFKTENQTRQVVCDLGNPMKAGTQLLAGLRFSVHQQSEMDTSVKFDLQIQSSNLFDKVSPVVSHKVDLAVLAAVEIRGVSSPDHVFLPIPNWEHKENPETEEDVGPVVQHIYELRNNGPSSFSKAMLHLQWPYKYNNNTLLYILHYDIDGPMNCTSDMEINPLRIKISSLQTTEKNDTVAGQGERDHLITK
Chain of Integrin alpha-V/beta-3 (P06756 891-1048 limits assumed): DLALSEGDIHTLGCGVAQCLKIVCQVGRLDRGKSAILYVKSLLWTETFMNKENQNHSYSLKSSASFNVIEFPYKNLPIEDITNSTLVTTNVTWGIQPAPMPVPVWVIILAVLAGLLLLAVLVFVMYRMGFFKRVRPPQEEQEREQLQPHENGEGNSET
Chain of Integrin alpha-IIb/beta-3 (P05106 27-788 limits assumed): as the sequence (P05106 27-788 limits assumed) above
Chain of Integrin alpha-IIb/beta-3 (P08514 32-887 limits assumed): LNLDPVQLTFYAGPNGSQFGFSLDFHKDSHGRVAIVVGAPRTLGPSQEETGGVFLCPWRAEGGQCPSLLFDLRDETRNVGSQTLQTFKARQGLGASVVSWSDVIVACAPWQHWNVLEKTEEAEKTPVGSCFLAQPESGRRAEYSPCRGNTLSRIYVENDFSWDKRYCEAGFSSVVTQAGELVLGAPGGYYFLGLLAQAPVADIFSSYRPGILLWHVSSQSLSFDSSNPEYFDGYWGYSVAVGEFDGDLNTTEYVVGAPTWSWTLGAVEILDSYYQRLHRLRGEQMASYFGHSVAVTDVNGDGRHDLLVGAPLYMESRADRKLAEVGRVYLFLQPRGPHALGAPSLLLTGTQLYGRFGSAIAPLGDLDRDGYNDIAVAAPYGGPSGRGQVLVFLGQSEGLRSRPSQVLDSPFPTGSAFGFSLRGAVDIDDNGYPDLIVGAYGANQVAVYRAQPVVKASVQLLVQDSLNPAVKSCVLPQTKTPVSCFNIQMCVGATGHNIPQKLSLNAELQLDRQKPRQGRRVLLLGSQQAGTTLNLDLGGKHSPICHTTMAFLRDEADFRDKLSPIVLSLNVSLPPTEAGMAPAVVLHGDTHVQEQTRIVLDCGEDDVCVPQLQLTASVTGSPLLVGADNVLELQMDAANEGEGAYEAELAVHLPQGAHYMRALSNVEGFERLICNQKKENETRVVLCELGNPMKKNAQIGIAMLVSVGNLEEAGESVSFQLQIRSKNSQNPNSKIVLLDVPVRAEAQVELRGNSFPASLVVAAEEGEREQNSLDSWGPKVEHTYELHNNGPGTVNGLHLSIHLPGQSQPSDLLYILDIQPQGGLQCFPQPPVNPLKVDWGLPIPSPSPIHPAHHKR
Chain of Integrin alpha-IIb/beta-3 (P08514 891-1039 limits assumed): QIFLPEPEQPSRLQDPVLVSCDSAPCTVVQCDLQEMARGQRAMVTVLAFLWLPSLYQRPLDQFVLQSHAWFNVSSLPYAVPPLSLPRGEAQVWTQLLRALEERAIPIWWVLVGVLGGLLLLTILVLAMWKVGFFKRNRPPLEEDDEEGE

SMILES | IC50 (Integrin alpha-V/beta-3) [nM] | logP [1] | IC50 [2] [nM] | Selectivity [3]
Cc1ccnc(NCCCCC(=O)NNC(=O)NC(CC(=O)O)c2ccc(Cl)cc2)c1 (stereo unspecified) | 0.3 | 2.2 | 7000 | 
NC(=O)C(CC(=O)O)NC(=O)NNC(=O)c1cccc(N=C(N)N)c1 (stereo unspecified) | 150 | -2.42 | > 10000 | 
NC(N)=Nc1cccc(C(=O)NNC(=O)NC(CC(=O)O)c2cccc3ccccc23)c1 (stereo unspecified) | 27 | 1.7 | > 10000 | 
N=C(N)Nc1cccc(C(=O)NNC(=O)CC(CC(=O)O)c2ccc(F)cc2)c1 (stereo unspecified) | 4 | 1.28 | > 1000 | 
Cc1ccnc(NCCCCC(=O)NNC(=O)CC(CC(=O)O)c2ccc(Cl)cc2)c1 (stereo unspecified) | 15 | 2.63 |  | 
N=C(N)Nc1cccc(C(=O)NNC(=O)CC(CC(=O)O)c2ccccc2)c1 (stereo unspecified) | 15 | 1.13 | > 10000 | 
CC(=N)Nc1cccc(C(=O)NNC(=O)CC(CC(=O)O)c2ccccc2)c1 (stereo unspecified) | 23 | 1.44 | > 10000 | 
COc1ccc(C(CC(=O)O)CC(=O)NNC(=O)c2cccc(N=C(C)N)c2)cc1 (stereo unspecified) | 37 | 1.31 | > 1000 | 
N=C(N)Nc1cccc(C(=O)NNC(=O)CC(CC(=O)O)c2cc(Cl)cc(Cl)c2)c1 (stereo unspecified) | 2 | 2.24 | 1000 | 
CC(=N)Nc1cccc(C(=O)NNC(=O)CC(CC(=O)O)c2ccc(Cl)cc2)c1 (stereo unspecified) | 160 | 2 | 8000 | 
Cc1ccnc(NCCCCC(=O)NNC(=O)NC(CC(=O)O)c2ccc(Br)cc2)c1 (stereo unspecified) | 7 | 2.47 |  | 
Cc1ccnc(NCCCCC(=O)NNC(=O)CC(CC(=O)O)c2ccccc2)c1 (stereo unspecified) | 7 | 2.07 | > 10000 | 
CC(=N)Nc1cccc(C(=O)NNC(=O)CC(CC(=O)O)c2ccc(-c3ccccc3)cc2)c1 (stereo unspecified) | 26 | 3.11 | > 1000 | 
Cc1ccnc(NCCCCC(=O)NNC(=O)NC(CC(=O)O)c2cccc3ccccc23)c1 (stereo unspecified) | 140 | 2.64 |  | 
N=C(N)Nc1cccc(C(=O)NNC(=O)NC(CC(=O)O)C(N)=O)c1 (stereo unspecified) |  |  |  | > 70
NCCCC[C@H](NC(=O)[C@@H]1CCCN1C(=O)[C@H](CO)NC(=O)[C@H](CC(=O)O)NC(=O)CNC(=O)[C@H](CCCN=C(N)N)NC(=O)CN)C(=O)O | 1000 |  | > 10000 | 8
Cc1ccnc(NCCCCC(=O)NNC(=O)NC(CC(=O)O)c2cc(Cl)cc(Cl)c2)c1 (stereo unspecified) | 80 | 2.76 | > 10000 | 
Cc1ccnc(NCCCCC(=O)NNC(=O)CC(CC(=O)O)c2ccc(-c3ccccc3)cc2)c1 (stereo unspecified) | 3 |  |  | 1000
Cc1ccnc(NCCCCC(=O)NNC(=O)NCCC(=O)O)c1 | 1400 | -0.07 |  | 
CC(N)=Nc1cccc(C(=O)NNC(=O)CC(CC(=O)O)c2ccc(Br)cc2)c1 (stereo unspecified) | 40 | 2.27 | > 1000 | 
Cc1ccnc(NCCCCC(=O)NNC(=O)NC(CC(=O)O)c2ccc(F)cc2)c1 (stereo unspecified) | 48 | 1.8 | > 10000 | 
COc1ccc(C(CC(=O)O)NC(=O)NNC(=O)CCCCNc2cc(C)ccn2)cc1 (stereo unspecified) | 42 | 1.52 | > 10000 | 
CC(=N)Nc1cccc(C(=O)NNC(=O)CC(CC(=O)O)c2ccc(F)cc2)c1 (stereo unspecified) | 160 | 1.6 | > 1000 | 

SMILES | IC50 (Integrin alpha-V/beta-3) [nM] | logP [1] | IC50 [2] [nM] | Selectivity [3]
Cc1ccnc(NCCCCC(=O)NNC(=O)CC(CC(=O)O)c2ccc(Br)cc2)c1 (stereo unspecified) | 6 | 2.9 | 9000 | 
NC(N)=Nc1cccc(C(=O)NNC(=O)NC(CC(=O)O)c2ccc(F)cc2)c1 (stereo unspecified) | 6 | 0.86 | 1000 | 
CC(=N)Nc1cccc(C(=O)NNC(=O)CC(CC(=O)O)c2cc(Cl)cc(Cl)c2)c1 (stereo unspecified) | 6 | 2.55 |  | 
Cc1ccnc(NCCCCC(=O)NNC(=O)NC(CC(=O)O)c2ccccc2)c1 (stereo unspecified) | 37 | 1.64 | > 10000 | 
Cc1ccnc(NCCCCC(=O)NNC(=O)CC(CC(=O)O)c2ccc(F)cc2)c1 (stereo unspecified) | 35 | 2.23 |  | 
N=C(N)Nc1cccc(C(=O)NNC(=O)NC(CC(=O)O)c2ccccc2)c1 (stereo unspecified) | 0.8 | 0.7 | 8500 | 
N=C(N)Nc1cccc(C(=O)NNC(=O)NC(CC(=O)O)c2ccc(Br)cc2)c1 (stereo unspecified) | 1 | 1.53 | > 1000 | 
N=C(N)Nc1cccc(C(=O)NNC(=O)NC(CC(=O)O)c2ccc(Cl)cc2)c1 (stereo unspecified) | 0.1 | 1.26 | 5500 | 
COc1ccc(C(CC(=O)O)CC(=O)NNC(=O)c2cccc(NC(=N)N)c2)cc1 (stereo unspecified) | 1 | 1 | > 1000 | 
O=C(O)CC(CC(=O)NNC(=O)c1cccc(Nc2ccccn2)c1)c1cc(Cl)cc(Cl)c1 (stereo unspecified) | 210 | 3.54 |  | 
Cc1ccnc(NCCCCC(=O)NNC(=O)NC(CC(=O)O)c2ccc(OC(F)(F)F)cc2)c1 (stereo unspecified) | 130 | 3.17 |  | 
Cc1ccnc(NCCCCC(=O)NNC(=O)CC(CC(=O)O)c2cc(Cl)cc(Cl)c2)c1 (stereo unspecified) | 9 | 3.19 | > 10000 | 
COc1ccc(C(CC(=O)O)NC(=O)NNC(=O)c2cccc(N=C(N)N)c2)cc1 (stereo unspecified) | 0.9 | 0.58 | > 1000 | 
NC(N)=Nc1cccc(C(=O)NNC(=O)NC(CC(=O)O)c2cc(Cl)cc(Cl)c2)c1 (stereo unspecified) | 1 | 1.82 | > 1000 | 
N=C(N)Nc1cccc(C(=O)NNC(=O)CC(CC(=O)O)c2ccc(Br)cc2)c1 (stereo unspecified) | 2 | 1.95 | > 1000 | 
N=C(N)Nc1cccc(C(=O)NNC(=O)CC(CC(=O)O)c2ccc(Cl)cc2)c1 (stereo unspecified) | 2 | 1.68 | > 1000 | 
COc1ccc(C(CC(=O)O)CC(=O)NNC(=O)CCCCNc2cc(C)ccn2)cc1 (stereo unspecified) | 22 | 1.94 | > 10000 | 
N=C(N)Nc1cccc(C(=O)NNC(=O)CC(CC(=O)O)c2ccc(-c3ccccc3)cc2)c1 (stereo unspecified) | 0.7 | 2.8 | 1000 | 
CC(C)[C@@H]1NC(=O)[C@H](CCCN=C(N)N)NC(=O)NNC(=O)[C@H](CC(=O)O)NC(=O)[C@H](Cc2ccccc2)N(C)C1=O (cyclo(D[azaGly]RV[NMeF])) |  |  |  | 270
CC(C)[C@@H]1NC(=O)[C@H](CCCN=C(N)N)NC(=O)CNC(=O)[C@H](CC(=O)O)NC(=O)[C@H](Cc2ccccc2)NC1=O (cyclo(DGRVF)) |  |  |  | 415
N=C(N)NCCCCC(=O)NNC(=O)NC(CC(=O)O)c1ccccc1 (stereo unspecified) | 40 | -0.26 | 1000 | 
N=C(N)Nc1cccc(C(=O)NNC(=O)NC(CC(=O)O)c2ccc(OC(F)(F)F)cc2)c1 (stereo unspecified) | 3 | 2.23 | > 1000 | 
CC(C)[C@@H]1NC(=O)[C@H](CCCN=C(N)N)NC(=O)CNC(=O)[C@H](CC(=O)O)NC(=O)[C@H](Cc2ccccc2)N(C)C1=O (cyclo(DGRV[NMeF])) |  |  |  | 1460
